Bioassay records as filed in PubChem BioAssay.
TRPC6 inhibitor = inhibitors of mouse TRPC6 channel; AID 2553; Q61143; B-score at 10 µM; 1.1% of 310,000 active; HEK293-TRPC6, membrane potential dye, ACh-evoked depolarization; hits give low values;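 active = B-score under library mean minus 3 SD, initial fluorescence not abnormally high, positive integrated signal ratio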;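 also: B-score derived from integrated fluorescence ratio over the kinetic read; more negative B-score means stronger inhibition of depolarization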
TRPC6 activator = activators of mouse TRPC6 channel | Q61143 | HEK293-TRPC6 membrane potential dye fluorescence; hits give high values | B-score at 10 µM | 0.13% of 310,000 active;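 active = B-score of the integrated fluorescence ratio above library mean plus 3 SD, and starting fluorescence ratio within library mean plus 5 SD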;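 also: higher score means more depolarization so channel activation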
TRPC4 potent = allosterically enhances the mouse TRPC4 cation channel; B-score at 10 µM; AID 2227; HEK293 TRPC4beta/mu-opioid, DAMGO EC20, Fluo-4 Ca2+ flux; hits give high values; 0.42% of 310,000 active; Q9QUQ5;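 active = B-score of calcium response area above 5 SD of library B-scores, with initial fluorescence ratio within 5 SD of library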;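 also: B-score of integrated fluorescence ratio over time as area under calcium response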
TRPC4 act = opens the mouse TRPC4 cation channel; Q9QUQ5; HEK293 TRPC4beta/mu-opioid, Fluo4 calcium fluorescence; hits give high values; B-score at 10 µM; 0.49% of 310,000 active;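 active = B-score above 5 SD of library B-scores, and initial fluorescence ratio not above library mean plus 5 SD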;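 also: positive B-score marks a calcium rise read as TRPC4 activation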
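Test system: HEK293 cells stably co-expressing mouse TRPC4beta and mu-opioid receptor | Schedule: Fluo4 dye loading 45 min at room temperature, 110 s recording | Measured by: Kinetic Fluo4 calcium fluorescence, 5 s baseline at 1 Hz | Evaluation: B score of integrated ratio | Controls: Buffer (low) and maximal DAMGO (high)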
TRPC4 inh = blocks the mouse TRPC4 cation channel. Q9QUQ5. HEK293 TRPC4beta/mu-opioid, DAMGO-evoked Fluo4 calcium flux; hits give low values. B-score at 10 µM. 0.39% of 300,000 active;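 active = B-score over 3 SD under the library average, no early fluorescence shift, positive overall ratio signal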
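material = TRPC4beta/mu-opioid receptor HEK293 cell line | probe or stimulus = sequential submaximal and maximal DAMGO stimulation | compound dosing = one concentration per compound | measured by = Fluo4 Ca2+ flux fluorescence | evaluation = integrated fluorescence ratio relative to baseline, converted to per-well B score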
TRPC4 sel inh 2 = second check of whether TRPC6 inhibitors also affect mouse TRPC4 | shares compounds with TRPC6 inhibitor | HEK293 TRPC4/MOR, membrane potential dye fluorescence; channel activated by saturating DAMGO dose | inhibition, % at 10 µM | 42% of 920 active;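 active = compounds whose fluorescence signal differed from control wells by over 3 SD, either direction, in both duplicate plates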
TRPC4 spec = tests whether TRPC6 inhibitors also affect mouse TRPC4. shares compounds with TRPC6 inhibitor. HEK293 TRPC4/mu-opioid, membrane potential fluorescence. activity change, negative = inhibition, % at 10 µM. 61% of 920 active;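 active = rise or fall in signal beyond 3 SD of buffer-only wells in both replicate plates, either sign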;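 also: integrated kinetic ratio of fluorescence range over baseline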
HEK293 MPD ctr 2-1 = parental HEK293 nonspecific activity of TRPC6 inhibitors, second screen; shares compounds with TRPC6 inhibitor; parental HEK293 membrane potential dye fluorescence; maximal acetylcholine challenge after compound addition; signal change vs control, % at 10 µM; 31% of 920 active;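 active = membrane potential signal moving either way by over 3 SD of the maximum-effect control, in both duplicate plates, meaning non-specific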
HEK293 MPD ctr-1 = checks TRPC6 inhibitor effects in parental HEK293 cells; shares compounds with TRPC6 inhibitor; parental HEK293 membrane potential dye fluorescence; membrane potential signal change, % at 10 µM; 60% of 920 active; AID 2780;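 active = membrane potential signal shifting up or down by more than 3 SD of buffer-only wells, on both duplicate plates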
HEK293 MPD ctr-2 = counter-screen for TRPC6 modulators: effect in parental HEK293 cells. shares compounds with TRPC6 inhibitor. membrane potential dye fluorescence. membrane potential signal change, % at 10 µM. 51% of 2,400 active. AID 488924;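 active = membrane potential signal moves up or down beyond 5 SD from buffer-only wells, on both duplicate plates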
HEK293 MPD ctr 2-2 = second check of TRPC6 modulator effects in parental HEK293 cells; shares compounds with TRPC6 inhibitor; membrane potential dye fluorescence; after compound, maximal acetylcholine stimulation; inhibition, % at 10 µM; 14% of 2,400 active;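 active = membrane potential signal drops by more than 5 SD from the mean control signal, in both duplicate plates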;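 also: plate controls were acetylcholine ECmax control wells for no effect and buffer only wells for full effect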
TRPC4/MOR mod = mouse TRPC4 off-target activity of TRPC6 modulators; HEK293 TRPC4/mu-opioid, membrane potential fluorescence; AID 488927; percent change from control (negative = decrease, positive = increase), % at 10 µM; 69% of 2,400 active; shares compounds with TRPC6 inhibitor;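 active = membrane potential signal moved up or down beyond 5 SD of buffer control wells, in both duplicate plates, actives on both sides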;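 also: plate controls were assay buffer wells for no effect and DAMGO maximal-effect wells for full effect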
TRPC4/MOR inh 2 = mouse TRPC4 off-target activity of TRPC6 modulators, second screen; shares compounds with TRPC6 inhibitor; HEK293 TRPC4/mu-opioid, membrane potential dye fluorescence; stimulated with maximal-effect DAMGO; inhibition, % at 10 µM; 55% of 2,400 active; AID 488928;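 active = drop in membrane potential signal beyond 5 SD of the control wells in both duplicate plates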;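 also: TRPC4 counter screen for TRPC6 hits run under conditions tuned for TRPC6 not TRPC4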
TRPC6 block conf = confirmation of mouse TRPC6 inhibitors | shares compounds with TRPC6 inhibitor | HEK293-TRPC6, membrane potential dye, ACh-evoked depolarization | inhibition, % at 10 µM | 43% of 3,300 active;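 active = fluorescence ratio falls more than 5 SD below the full-stimulation control mean, in both duplicate runs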;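 also: integrated fluorescence ratio of peak minus minimum over baseline after agonist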
TRPC6 act conf = mouse TRPC6 activator confirmation; 11% of 2,800 active; HEK293-TRPC6 membrane potential dye fluorescence, FDSS; shares compounds with TRPC6 inhibitor; activation, % at 10 µM;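 active = ratio signal rise beyond 5 SD above unstimulated control wells' mean, seen in both duplicate runs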;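 also: plate controls were buffer EC0 wells for no effect and acetylcholine ECmax response for full effect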
An asterisk follows results filed as active. Only some compounds are listed: those with a hit (about 2.3% of all), similar ones and a draw of the others.

Results for COCCNC(=S)N(CCc1c(C)[nH]c2ccc(Cl)cc12)Cc1cccnc1 ?
TRPC6 inhibitor: -7.04*; TRPC6 activator: inactive; TRPC4 potent: inactive; TRPC4 act: inactive; TRPC4 inh: inactive; TRPC4 sel inh 2: inactive; TRPC4 spec: inactive; HEK293 MPD ctr 2-1: inactive; HEK293 MPD ctr-1: inactive; TRPC6 block conf: inactive; TRPC6 act conf: inactive

How did Oc1ccc(-c2[nH]ncc2-c2ccc(Cl)cc2)c(O)c1 do in these assays?
TRPC6 inhibitor: -7.4*; TRPC6 activator: inactive; TRPC4 potent: inactive; TRPC4 act: inactive; TRPC4 inh: inactive; HEK293 MPD ctr-2: -73.5%*; HEK293 MPD ctr 2-2: inactive; TRPC4/MOR mod: -22.0%*; TRPC4/MOR inh 2: 79.0%*; TRPC6 block conf: 46.0%*; TRPC6 act conf: inactive

Results for CC1=NN(c2ccccc2)C(=O)/C1=C/C=C/c1ccc(N(C)C)cc1 ?
TRPC6 inhibitor: -11.6*; TRPC6 activator: inactive; TRPC4 potent: inactive; TRPC4 act: inactive; TRPC4 inh: inactive; TRPC4 sel inh 2: 74.0%*; TRPC4 spec: -14.0%*; HEK293 MPD ctr 2-1: inactive; HEK293 MPD ctr-1: -140.5%*; TRPC6 block conf: 80.9%*; TRPC6 act conf: inactive

What do the screens show for `CCCCOC(=O)/C(=C/c1cn(C)c2ccccc12)NC(=O)c1ccc(OC)cc1`?
TRPC6 inhibitor: inactive; TRPC6 activator: inactive; TRPC4 potent: inactive; TRPC4 act: inactive; TRPC4 inh: inactive

Results for CN(C)CCNc1oc(COc2cccc(Cl)c2)nc1C#N ?
TRPC6 inhibitor: inactive; TRPC6 activator: inactive; TRPC4 potent: inactive; TRPC4 act: inactive; TRPC4 inh: inactive

Results for CCN(C(=O)Cc1c(C(=O)O)n(CC)c2ccccc12)c1cccc(C(F)(F)F)c1 ?
TRPC6 inhibitor: inactive; TRPC6 activator: inactive; TRPC4 potent: inactive; TRPC4 act: inactive; TRPC4 inh: inactive

How did CN(C(=O)c1cc(-n2cnnc2)ccc1Cl)c1ccccc1 do in these assays?
TRPC6 inhibitor: inactive; TRPC6 activator: inactive; TRPC4 potent: inactive; TRPC4 act: inactive; TRPC4 inh: inactive

Results for CNC(=S)Nc1cccc(-c2cnc3ccccc3n2)c1 ?
TRPC6 inhibitor: inactive; TRPC6 activator: inactive; TRPC4 potent: inactive; TRPC4 act: inactive; TRPC4 inh: inactive

How did CC(C)c1ccc2c(c1)C(N1CCNCC1)Cc1ccc(F)cc1S2 (stereo unspecified) do in these assays?
TRPC6 inhibitor: inactive; TRPC6 activator: inactive; TRPC4 potent: inactive; TRPC4 act: inactive; TRPC4 inh: inactive

How did C/C(=N/OC(=O)c1c(-c2c(Cl)cccc2Cl)noc1C)c1cnccn1 do in these assays?
TRPC6 inhibitor: -8.1*; TRPC6 activator: inactive; TRPC4 potent: inactive; TRPC4 act: inactive; TRPC4 inh: inactive; TRPC4 sel inh 2: inactive; TRPC4 spec: inactive; HEK293 MPD ctr 2-1: 27.0%*; HEK293 MPD ctr-1: inactive; TRPC6 block conf: 68.9%*; TRPC6 act conf: inactive

Results for COCCCn1c(SCC(=O)c2ccccc2)nc2ccccc2c1=O ?
TRPC6 inhibitor: inactive; TRPC6 activator: inactive; TRPC4 potent: inactive; TRPC4 act: inactive; TRPC4 inh: inactive

What do the screens show for `O=C1OCC2=C1C(c1ccccc1)CC(=O)N2c1ccccc1` (stereo unspecified)?
TRPC6 inhibitor: inactive; TRPC6 activator: inactive; TRPC4 potent: inactive; TRPC4 act: inactive; TRPC4 inh: inactive

What do the screens show for `COc1ccc(N=Cc2c(O)n(-c3cccc(C)n3)c(=O)c3ccccc23)c(OC)c1`?
TRPC6 inhibitor: inactive; TRPC6 activator: inactive; TRPC4 potent: inactive; TRPC4 act: inactive; TRPC4 inh: inactive

What do the screens show for `Cc1ccc(-c2c[n+](CC(=O)N3c4ccccc4Sc4ccccc43)c3n2CCC3)cc1`?
TRPC6 inhibitor: -5.94*; TRPC6 activator: inactive; TRPC4 potent: inactive; TRPC4 act: inactive; TRPC4 inh: inactive; HEK293 MPD ctr-2: inactive; HEK293 MPD ctr 2-2: inactive; TRPC4/MOR mod: -13.5%*; TRPC4/MOR inh 2: inactive; TRPC6 block conf: 71.0%*; TRPC6 act conf: inactive

What do the screens show for `Cc1cc(C)c[n+](-c2[nH]c(=O)sc2/C=N/N=C(\N)[S-])c1`?
TRPC6 inhibitor: inactive; TRPC6 activator: inactive; TRPC4 potent: inactive; TRPC4 act: inactive; TRPC4 inh: inactive

Results for COc1ccc(CCN2CC(C(=O)NCCc3ccccn3)CCC2=O)cc1 (stereo unspecified) ?
TRPC6 inhibitor: inactive; TRPC6 activator: inactive; TRPC4 potent: inactive; TRPC4 act: inactive; TRPC4 inh: inactive

What do the screens show for `O=C1CNC(=S)N1Cc1cccc(Cl)c1`?
TRPC6 inhibitor: -6.95*; TRPC6 activator: inactive; TRPC4 potent: inactive; TRPC4 act: inactive; TRPC4 inh: inactive; TRPC4 sel inh 2: inactive; TRPC4 spec: -12.1%*; HEK293 MPD ctr 2-1: inactive; HEK293 MPD ctr-1: inactive; TRPC6 block conf: inactive; TRPC6 act conf: inactive
